According to ChEMBL document CHEMBL1141461, “Polyene antibiotics from Streptomyces mediocidicus” (2007):

Key:
Assay type in all cases: functional
[1] = test system: Candida parapsilosis; experiment: Antifungal activity against Candida parapsilosis GC 3074; details: Lodderomyces parapsilosis
Outline: (§1)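 Yeast MIC by broth microdilution in RPMI-1640. Agent at final 0.03-128 µg/mL, yeast inoculum 0.5-2.5 × 10^3 cfu/mL. MIC read after 48 h incubation at 30 °C.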

[2] = test system: Candida parapsilosis; experiment: Antifungal activity against Candida parapsilosis GC 3075; details: Lodderomyces parapsilosis; outline: as §1
[3] = test system: Candida parapsilosis; experiment: Antifungal activity against Candida parapsilosis GC 3076; details: Lodderomyces parapsilosis; outline: as §1
[4] = test system: Candida albicans; experiment: Antifungal activity against Candida albicans GC 3064; outline: as §1
[5] = test system: Candida albicans; experiment: Antifungal activity against Candida albicans GC 3065; outline: as §1
[6] = test system: Candida albicans; experiment: Antifungal activity against Candida albicans GC 3066; outline: as §1
[7] = test system: Candida tropicalis; experiment: Antifungal activity against Candida tropicalis GC 3080; outline: as §1
[8] = test system: Candida tropicalis; experiment: Antifungal activity against Candida tropicalis GC 3081; outline: as §1
[9] = test system: Pichia kudriavzevii; experiment: Antifungal activity against Candida Krussii GC 3067; outline: as §1
[10] = test system: Aspergillus fumigatus; experiment: Antifungal activity against Aspergillus fumigatus GC 3092
[11] = test system: Aspergillus niger; experiment: Antifungal activity against Aspergillus niger GC 3091
[12] = test system: Kluyveromyces marxianus; experiment: Antifungal activity against Candida pseudotropicalis GC 3070; outline: as §1
[13] = test system: Clavispora lusitaniae; experiment: Antifungal activity against Candida lusitaniae GC 3068; outline: as §1
[14] = test system: Diutina rugosa; experiment: Antifungal activity against Candida rugosa GC 3077; outline: as §1

Measured: MIC

COC(=O)/C(C)=C/C=C/C=C/CC/C=C/C(C)C(O)C(C)C(O)/C=C/C=C/C=C/C=C/C=C/C=C/CC(OS(=O)(=O)O)C(C)C(=O)CC(O)CC(O)/C=C/CC(O)CC(O)CC(O)/C=C/CC(O)CC(O)/C=C/CC(O)CC(O)CCCN (stereo not given)
128 µg/mL: [1]
8 µg/mL: [9] | [12] | [14]
32 µg/mL: [6] | [8]
> 128 µg/mL: [2] | [3] | [10] | [11]
16 µg/mL: all other assays above

C[C@@H]1[C@H](O)[C@@H](C)/C=C/C=C/C=C/C=C/C=C/C=C/C=C/[C@H](O[C@@H]2O[C@H](C)[C@@H](O)[C@H](N)[C@@H]2O)C[C@@H]2O[C@](O)(C[C@@H](O)C[C@@H](O)[C@H](O)CC[C@@H](O)C[C@@H](O)CC(=O)O[C@H]1C)C[C@H](O)[C@H]2C(=O)O [AMPHOTERICIN B]
0.25 µg/mL: [1] | [5] | [6] | [10] | [11] | [12] | [13]
0.5 µg/mL: all other assays above

C\C(=C/C=C/C=C/CC/C=C/C(C)C(O)C(C)C(O)/C=C/C=C/C=C/C=C/C=C/C=C/CC(OS(=O)(=O)O)C(C)C(=O)CC(O)CC(O)/C=C/CC(O)CC(O)CC(O)/C=C/CC(O)CC(O)/C=C/CC(O)CC(O)CCCNC(=N)N)C(=O)O (stereo not given) [CLETHRAMYCIN]
> 128 µg/mL: [10]
2 µg/mL: [9] | [12]
8 µg/mL: [8]
16 µg/mL: [1] | [2] | [3] | [7]
4 µg/mL: all other assays above

C\C(=C/C=C/C=C/CC/C=C/C(C)C(O)C(C)C(O)/C=C/C=C/C=C/C=C/C=C/C=C/CC(OS(=O)(=O)O)C(C)C(=O)CC(O)CC(O)/C=C/CC(O)CC(O)CC(O)/C=C/CC(O)CC(O)/C=C/CC(O)CC(O)CCCN)C(=O)O (stereo not given) [MEDIOMYCIN A]
1 µg/mL: [11] | [12]
4 µg/mL: [6]
8 µg/mL: [8]
16 µg/mL: [1] | [2] | [3] | [7]
128 µg/mL: [10]
2 µg/mL: all other assays above

C\C(=C/C=C/C=C/CC/C=C/C(C)C(O)C(C)C(O)/C=C/C=C/C=C/C=C/C=C/C=C/CC(O)C(C)C(=O)CC(O)CC(O)/C=C/CC(O)CC(O)CC(O)/C=C/CC(O)CC(O)/C=C/CC(O)CC(O)CCCN)C(=O)O (stereo not given) [MEDIOMYCIN B]
2 µg/mL: [1] | [3] | [7] | [8] | [13]
16 µg/mL: [10]
4 µg/mL: [2]
1 µg/mL: all other assays above
